inhibition, Activity and IC50 data for two compounds are collected here from ChEMBL document CHEMBL4834402, “Discovery of TAK-981, a First-in-Class Inhibitor of SUMO-Activating Enzyme for the Treatment of Cancer” (J Med Chem, 2021).

Active and inactive are the calls of the source. The calls are words filed in the database; no cut-off is given here.

Experiment [1] addresses T1, SUMO-activating enzyme (Homo sapiens) (UniProt Q9UBE0+Q9UBT2). Nature of the experiment: Inhibition of SAE in human HCT116 cells xenografted in NCr nude mouse assessed as reduction in SUMO2/3 protein conjugates at 50 mg/kg, iv and measured up to 16 hrs by immunohistochemistry analysis. In kind it is organism-based. The following applies: HCT-116. Put shortly:
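HCT-116 tumors in female Ncr nude mice, n = 3 per time point, after a single IV dose at t = 0. SUMO2/3 conjugation in tumors measured by IHC at 2, 4, 8 and 16 h. Read-out is nuclei staining positive for SUMO2/3 conjugates over total nuclei, normalized to vehicle-treated animals (time = 0 h), expressed as percent inhibition.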
Background: In xenograft studies the graft and the host belong to different species.

Experiment [2] deals with T1, SUMO-activating enzyme (Homo sapiens). Description: Inhibition of SAE in human HCT116 cells xenografted in NCr nude mouse assessed as improvement in SUMO-inhibitor adduct durability at 50 mg/kg, iv and measured up to 16 hrs by mass spectrometry. In kind it is organism-based. The conditions noted are these: HCT-116. Put shortly: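 Single IV dose at t = 0 to female Ncr nude mice bearing HCT-116 tumors, n = 3 per time point. Tumors harvested 2, 4, 8 and 16 h post-injection. Read-out is the adduct/SAE ratio: quantity of SUMO-compound adduct over quantity of total SAE enzyme, both measured by mass spectrometry. Values are averaged per time point.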

The subject of the next experiment is HCT-116. Description: Antitumor activity against human HCT-116 cells xenografted in Ncr/nude mouse assessed as tumor growth inhibition at 50 mg/kg, sc administered once daily for 21 days and measured twice weekly. In kind it is functional, organism-based. The conditions noted are these: time 21.0 day. The essentials: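 Female Ncr/nude mice carrying HCT-116 tumors (~200 mm3) were randomized, n = 8/group, with treatment from Day 1. Schedules were QD x21 (Days 1–21) or QD x3/week (three consecutive dosing days, four off). Tumor volume was measured twice weekly.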

Another experiment deals with OCI-Ly10. Nature of the experiment: Antitumor activity against human OCI-Ly10 cells xenografted in CB17 SCID mouse assessed as tumor growth inhibition at 50 mg/kg, sc mg/kg administered once daily for 21 days and measured twice weekly. In kind it is functional, organism-based. The conditions noted are these: time 21.0 day. Put shortly: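 Female CB17 SCID mice carrying OCI-Ly10 tumors (~200 mm3) were randomized, n = 8/group, with treatment from Day 1. Schedules were QD x21 (Days 1–21) or QD x3/week (three consecutive dosing days, four off). Tumor volume was measured twice weekly.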

The target in experiment [3] is T2, SUMO-activating enzyme (Homo sapiens, UniProt Q9UBT2). Nature of the experiment: Inhibition of recombinant SAE (unknown origin) assessed as reduction in transfer of SUMO1 to UBC9 using SUMO1 as a substrate in presence of ATP at Km concentration by HTRF assay. The experiment is classed as protein-complex assay. Put shortly: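 HTRF transthiolation assay measuring transfer of SUMO1 to UBC9, the E2 for SAE.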

A short description of experiment [4]: Inhibition of recombinant UAE (unknown origin) in presence of ATP at Km concentration by HTRF assay. Details: species or system Homo sapiens. In general terms: Time-resolved FRET reads energy transfer from a long-lived donor to a nearby acceptor.
Experiment [5] addresses T3, NEDD8 activating enzyme (Homo sapiens, UniProt Q8TBC4).
T3 sequence (Q8TBC4 whole entry): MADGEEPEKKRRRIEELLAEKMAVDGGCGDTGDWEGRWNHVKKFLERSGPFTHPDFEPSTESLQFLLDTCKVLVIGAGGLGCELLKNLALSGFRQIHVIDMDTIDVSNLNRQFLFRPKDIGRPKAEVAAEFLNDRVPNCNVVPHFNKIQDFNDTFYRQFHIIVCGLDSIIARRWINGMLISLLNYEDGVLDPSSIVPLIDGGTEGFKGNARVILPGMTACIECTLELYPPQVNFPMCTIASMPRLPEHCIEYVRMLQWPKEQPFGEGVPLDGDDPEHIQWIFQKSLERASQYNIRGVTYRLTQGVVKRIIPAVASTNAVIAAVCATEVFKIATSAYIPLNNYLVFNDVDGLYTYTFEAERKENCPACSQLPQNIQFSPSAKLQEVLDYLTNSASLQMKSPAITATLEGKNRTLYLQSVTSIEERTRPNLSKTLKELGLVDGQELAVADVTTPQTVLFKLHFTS
T3 sequence (Q13564 whole entry): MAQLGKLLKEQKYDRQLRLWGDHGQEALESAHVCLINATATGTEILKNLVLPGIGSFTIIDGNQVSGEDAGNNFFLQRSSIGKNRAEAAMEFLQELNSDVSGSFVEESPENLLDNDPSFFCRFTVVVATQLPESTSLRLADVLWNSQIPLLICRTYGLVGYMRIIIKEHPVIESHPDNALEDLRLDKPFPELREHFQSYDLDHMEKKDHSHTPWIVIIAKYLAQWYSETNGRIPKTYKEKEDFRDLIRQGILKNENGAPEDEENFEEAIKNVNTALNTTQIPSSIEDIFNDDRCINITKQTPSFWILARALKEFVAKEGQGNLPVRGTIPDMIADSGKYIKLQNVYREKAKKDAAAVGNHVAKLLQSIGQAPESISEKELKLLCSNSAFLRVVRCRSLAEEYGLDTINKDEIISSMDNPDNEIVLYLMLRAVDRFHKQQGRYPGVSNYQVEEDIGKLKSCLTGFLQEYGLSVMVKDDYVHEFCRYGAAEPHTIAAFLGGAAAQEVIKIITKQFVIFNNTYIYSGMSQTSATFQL
Description: Inhibition of recombinant NAE (unknown origin) in presence of ATP at Km concentration by HTRF assay. The experiment is classed as protein-complex assay.

The target of experiment [6] is T2, SUMO-activating enzyme. Nature of the experiment: Inhibition of SAE (unknown origin) using SUMO1 as substrate incubated for 60 mins in presence of ATP and PPi by pyrophosphate exchange assay. The experiment is classed as protein-complex assay. Put shortly:
(§1)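 Pyrophosphate exchange assay of E1 activity at 1 mM ATP. Substrates were SUMO1 or SUMO2 for SAE, Ub for UAE and Nedd-8 for NAE.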

The target of experiment [7] is T2, SUMO-activating enzyme. Nature of the experiment: Inhibition of SAE (unknown origin) using SUMO2 as substrate incubated for 60 mins in presence of ATP and PPi by pyrophosphate exchange assay. The experiment is classed as protein-complex assay. The essentials: as §1
The nature of experiment [8]: Inhibition of UAE (unknown origin) using Ub as substrate incubated for 60 mins in presence of ATP and PPi by pyrophosphate exchange assay. Details: species or system Homo sapiens. Put shortly:
as §1

The target of experiment [9] is T3, NEDD8 activating enzyme. Nature of the experiment: Inhibition of NAE (unknown origin) using Nedd-8 as substrate incubated for 60 mins in presence of ATP and PPi by pyrophosphate exchange assay. In kind it is protein-complex assay. Put shortly: as §1
The target of experiment [10] is T2, SUMO-activating enzyme. Description: Inhibition of SAE in human HCT116 cells assessed as reduction in conjugation of SUMO proteins to UBC9 by Western blot analysis. The experiment is classed as cell-based, HCT-116. Put shortly: (§2)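 HCT116 cells, quantitative Western blot of E2–UBL conjugates. Read-outs were SUMO–UBC9 for SAE, ubiquitin–[…] for UAE and Nedd-8–[…] for NAE.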
(Immunoblotting shows a protein as a band on a membrane.)

The nature of experiment [11]: Inhibition of UAE in human HCT116 cells assessed as reduction in conjugation of ubiquitin to […] by Western blot analysis. In kind it is cell-based. The conditions noted are these: hct-116. Put shortly:
as §2

In experiment [12] the target is T3, NEDD8 activating enzyme. Description: Inhibition of NAE in human HCT116 cells assessed as reduction in conjugation of Nedd8 […] by Western blot analysis. In kind it is cell-based, HCT-116. Put shortly: as §2
The target in experiment [13] is T2, SUMO-activating enzyme. Description: Inhibition of SAE in human HCT116 cells assessed as reduction in redistribution of SUMO2/3 proteins from nucleus to cytosol incubated for 4 hrs by immunofluorescence assay. In kind it is cell-based, HCT-116. The essentials:
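HCT-116 cells exposed to compound across a concentration range for 4 h, then stained with anti-SUMO2/3 monoclonal antibody. Automated imaging scored the nuclear (inner) to cytoplasmic (outer) SUMO2/3 ratio. IC50 taken from the dose response.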

T2 sequence (Q9UBE0 whole entry): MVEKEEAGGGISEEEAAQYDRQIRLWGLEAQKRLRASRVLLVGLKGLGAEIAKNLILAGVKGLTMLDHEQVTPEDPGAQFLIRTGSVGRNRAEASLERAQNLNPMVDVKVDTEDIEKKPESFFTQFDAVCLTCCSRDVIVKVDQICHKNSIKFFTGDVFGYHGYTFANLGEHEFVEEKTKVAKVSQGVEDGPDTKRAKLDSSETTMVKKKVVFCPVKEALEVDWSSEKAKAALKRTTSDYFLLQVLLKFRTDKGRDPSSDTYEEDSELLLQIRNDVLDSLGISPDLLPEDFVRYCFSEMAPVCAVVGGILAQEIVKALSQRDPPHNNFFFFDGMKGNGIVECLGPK
T2 sequence (Q9UBT2 whole entry): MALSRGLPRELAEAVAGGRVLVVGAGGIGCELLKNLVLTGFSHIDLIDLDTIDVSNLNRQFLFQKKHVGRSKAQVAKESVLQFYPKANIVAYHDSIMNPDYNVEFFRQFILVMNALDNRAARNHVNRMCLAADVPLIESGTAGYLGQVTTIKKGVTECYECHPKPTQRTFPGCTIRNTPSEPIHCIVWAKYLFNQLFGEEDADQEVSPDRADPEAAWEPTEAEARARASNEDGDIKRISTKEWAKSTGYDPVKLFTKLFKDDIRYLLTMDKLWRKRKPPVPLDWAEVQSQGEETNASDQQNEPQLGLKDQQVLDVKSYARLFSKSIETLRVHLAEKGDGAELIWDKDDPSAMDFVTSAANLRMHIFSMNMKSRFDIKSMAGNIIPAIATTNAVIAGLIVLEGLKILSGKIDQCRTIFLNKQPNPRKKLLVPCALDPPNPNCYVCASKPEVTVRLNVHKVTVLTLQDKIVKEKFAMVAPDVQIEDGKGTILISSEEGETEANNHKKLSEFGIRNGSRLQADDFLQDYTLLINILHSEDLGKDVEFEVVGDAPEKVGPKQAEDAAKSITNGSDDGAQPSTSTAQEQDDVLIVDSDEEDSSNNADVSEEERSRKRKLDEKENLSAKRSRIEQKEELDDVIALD

For the compound `Cc1sc(C(=O)c2cncnc2N[C@@H]2C[C@H](COS(N)(=O)=O)[C@@H](O)C2)cc1C1OCCc2ccc(Cl)cc21` (stereo in doubt), the inhibition result in [1] and in experiment [2] was “Active” in each case. Moreover, the result in the experiment on HCT-116 and with OCI-Ly10 was Active.

A word on the IC50: it is the concentration that inhibits the measured activity by half. With `NS(=O)(=O)OC[C@H]1C[C@@H](Nc2ncncc2C(=O)c2ccn(Cc3ccccc3)n2)[C@H](O)[C@@H]1O`, the concentration for half-maximal inhibition (IC50) at SUMO-activating enzyme [3] is 0.001 µM; in experiment [4], 0.058 µM; at NEDD8 activating enzyme [5], 0.029 µM; on SUMO-activating enzyme [6], 0.006 µM; at SUMO-activating enzyme [7] it was 0.05 µM; in [8], 1.1 µM. Also, the IC50 at NEDD8 activating enzyme [9] was found to be 0.3 µM; on SUMO-activating enzyme [10], 0.006 µM; in experiment [11], 0.41 µM; on NEDD8 activating enzyme [12], 1.4 µM; at SUMO-activating enzyme [13], 0.026 µM.
